Experimental findings from ChEMBL document CHEMBL4376852, “Ligand-Based Design of Allosteric Retinoic Acid Receptor-Related Orphan Receptor γt (RORγt) Inverse Agonists” (J Med Chem, 2020) are described below.

The target in data set [1] is T1, Nuclear receptor ROR-gamma (Homo sapiens, UniProt P51449).
T1 sequence (P51449 whole entry): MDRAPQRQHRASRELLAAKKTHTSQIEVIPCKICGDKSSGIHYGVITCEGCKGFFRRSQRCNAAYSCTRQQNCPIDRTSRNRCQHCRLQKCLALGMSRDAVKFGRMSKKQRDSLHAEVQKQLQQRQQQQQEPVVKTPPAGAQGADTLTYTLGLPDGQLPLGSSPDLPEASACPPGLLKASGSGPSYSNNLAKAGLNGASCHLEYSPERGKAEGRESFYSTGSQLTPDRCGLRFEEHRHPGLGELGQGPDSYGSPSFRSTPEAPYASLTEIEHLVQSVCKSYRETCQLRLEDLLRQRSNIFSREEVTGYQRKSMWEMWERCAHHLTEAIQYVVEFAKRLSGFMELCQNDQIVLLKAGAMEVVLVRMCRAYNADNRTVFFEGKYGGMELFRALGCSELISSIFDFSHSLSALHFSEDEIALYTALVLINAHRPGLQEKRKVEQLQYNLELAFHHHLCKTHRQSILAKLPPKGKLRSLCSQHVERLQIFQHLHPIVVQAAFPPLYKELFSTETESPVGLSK
In words: (§1) Inverse agonist activity at human N-terminal His6-tagged RORgammat LBD (265 to 518 residues) expressed in Escherichia coli BL21 (DE3) assessed as inhibition of N-terminal biotinylated co-activator SRC1 box2 peptide recruitment measured after 30 mins by TR-FRET assay.

Data set [2] addresses T2, Peroxisome proliferator-activated receptor gamma (Homo sapiens, UniProt P37231).
T2 sequence (P37231 whole entry): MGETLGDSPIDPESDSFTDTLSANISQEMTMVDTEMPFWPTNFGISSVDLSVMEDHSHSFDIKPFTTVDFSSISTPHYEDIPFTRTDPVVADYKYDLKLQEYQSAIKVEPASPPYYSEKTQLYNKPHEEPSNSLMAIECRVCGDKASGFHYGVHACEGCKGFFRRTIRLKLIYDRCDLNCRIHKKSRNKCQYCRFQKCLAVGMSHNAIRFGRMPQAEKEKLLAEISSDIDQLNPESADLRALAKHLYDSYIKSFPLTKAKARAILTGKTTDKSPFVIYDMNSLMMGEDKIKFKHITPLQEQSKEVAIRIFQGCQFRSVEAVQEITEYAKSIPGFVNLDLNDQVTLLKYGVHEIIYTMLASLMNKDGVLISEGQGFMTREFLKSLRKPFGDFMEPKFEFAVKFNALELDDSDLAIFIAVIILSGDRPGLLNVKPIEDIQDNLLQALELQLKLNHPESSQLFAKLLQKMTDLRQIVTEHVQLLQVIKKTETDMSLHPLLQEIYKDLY
As to the kind of experiment: Inverse agonist activity at His6-tagged PPARgamma LBD (unknown origin) assessed as inhibition of rosiglitazone-induced N-terminal biotinylated co-activator SRC1 box2 peptide recruitment measured after 30 mins by TR-FRET assay. The method in brief:
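His6-PPARγ-LBD at 100 nM with 100 nM N-terminal biotinylated SRC-1 box2 peptide in 10 mM HEPES, 150 mM NaCl, 5 mM DTT, 0.1% BSA, 0.1 mM CHAPS, pH 7.5, with 1 μM rosiglitazone. Tb anti-His donor, D2-streptavidin acceptor. Compounds in DMSO, 2× dilution series, 2% DMSO final. 30 min at room temperature. IC50 from sigmoidal fit of FRET ratio. Triplicate.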

The target of data set [3] is T1, Nuclear receptor ROR-gamma. As to the kind of experiment: Competitive inverse agonist activity at human N-terminal His6-tagged RORgammat LBD (265 to 518 residues) expressed in Escherichia coli BL21 (DE3) assessed as inhibition of N-terminal biotinylated co-activator SRC1 box2 peptide recruitment measured after 30 mins in absence of RORgamma agonist cholesterol by TR-FRET assay.

Data set [4] concerns the target T1, Nuclear receptor ROR-gamma. In words: Competitive inverse agonist activity at human N-terminal His6-tagged RORgammat LBD (265 to 518 residues) expressed in Escherichia coli BL21 (DE3) assessed as inhibition of N-terminal biotinylated co-activator SRC1 box2 peptide recruitment measured after 30 mins in presence of 0.25 uM RORgamma agonist cholesterol by TR-FRET assay.

Data set [5] concerns the target T1, Nuclear receptor ROR-gamma. In words: Competitive inverse agonist activity at human N-terminal His6-tagged RORgammat LBD (265 to 518 residues) expressed in Escherichia coli BL21 (DE3) assessed as inhibition of N-terminal biotinylated co-activator SRC1 box2 peptide recruitment measured after 30 mins in presence of 1 uM RORgamma agonist cholesterol by TR-FRET assay.

For data set [6], the target named is T3, Nuclear receptor ROR-gamma (Homo sapiens) (UniProt P51449).
T3 sequence (whole entry): T1 sequence (P51449 whole entry)
Described as §1.

Data set [7] is described as follows: Chemical stability of the compound in pH 7.4 aqueous buffer assessed as parent compound remaining at 2 uM measured after 24 hrs by LC-MS analysis. Type of data set: physicochemical. The settings on record: read-out: Stability. The method in brief:
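Compound at 2 μM final in aqueous buffer pH 7.4, sampled at 1, 7 and 24 h; LC–MS quantitation of each aliquot, % remaining expressed relative to the zero time point.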

A short description of data set [8]: Kinetic solubility of the compound in pH 7.4 aqueous buffer at 500 uM measured after 90 mins by spectrophotometric method. The following applies: read-out: Kinetic_solubility. Type of data set: physicochemical.
Data set [9] in a line: Permeability of the compound at 500 uM after 20 hrs by PAMPA. In kind it is ADME. The method in brief:
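Donor compartment starts at 500 μM compound; after 20 h incubation, receiver-well absorbance read by spectrophotometry; permeation normalized to flux across a blank filter.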

A short description of data set [10]: Intrinsic clearance in human liver microsomes at 3 uM measured up to 90 mins in presence of metabolic phase 1 cofactors by LC-MS analysis. In kind it is ADME, Microsome. The settings on record: 1.5 h.
Data set [11] in a line: Stability in human liver microsomes assessed as parent compound remaining at 5 uM measured after 1 hr in presence of metabolic phase 2 cofactors UDPGA by LC-MS analysis. In kind it is ADME, Microsome. The following applies: read-out: Stability. The method in brief:
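Glucuronidation conditions: 5 μM compound with liver microsomes supplemented with UDPGA, 1 h at 37 °C; % remaining determined by LC–MS.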

Data set [12] in a line: Stability of the compound in plasma (unknown origin) assessed as parent compound remaining at 5 uM measured after 1 hr by LC-MS analysis. The following applies: read-out: Stability. Type of data set: ADME, cell-free. The method in brief:
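5 μM compound incubated in 100% plasma for 1 h at 37 °C; % remaining by LC–MS.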

Data set [13] can be described thus: Protein binding in plasma (unknown origin) at 5 uM measured after 6 hrs by LC-MS based equilibrium dialysis analysis. In kind it is ADME, cell-free. The settings on record: read-out: PPB (converted). An outline of the steps: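 Equilibrium dialysis: plasma incubated with 5 μM compound for 6 h at 37 °C, final compound concentrations determined by LC–MS.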

Structures are written as SMILES. In brackets after ≈: the same amount, converted by molar mass. Bounds are passed on as bounds.

For `O=C(O)Cc1ccc(NC(=O)c2c(-c3c(Cl)cccc3C(F)(F)F)noc2-c2ccccc2)cc1`, the IC50 in data set [1] was greater than 100 µM.

In the case of `O=C(O)c1ccc(NCc2c(-c3c(Cl)cccc3C(F)(F)F)noc2-c2cccc3ccccc23)cc1`, the IC50 in data set [1] and in [2] was greater than 100 µM throughout.

As for `O=C(O)c1ccc(C(=O)Nc2c(-c3c(Cl)cccc3C(F)(F)F)noc2-c2ccccc2)cc1`, the IC50 in data set [1] was greater than 100 µM.

Consider `C[C@H]1O[C@@H](O[C@H]2[C@@H](O)C[C@H](O[C@H]3[C@@H](O)C[C@H](O[C@H]4CC[C@@]5(C)[C@H](CC[C@@H]6[C@@H]5C[C@@H](O)[C@]5(C)[C@@H](C7=CC(=O)OC7)CC[C@]65O)C4)O[C@@H]3C)O[C@@H]2C)C[C@H](O)[C@@H]1O` [DIGOXIN], for which the results for the IC50 in data set [3], in data set [4] and in data set [5] were 7.01 µM, 33.6 µM and 85.4 µM, respectively.

In the case of `O=C(O)c1ccc(NCc2c(-c3c(Cl)cccc3C(F)(F)F)noc2-c2ccccc2)cc1`, the IC50 in data set [2] was 78.6 µM.

Take `Cc1onc(-c2c(Cl)cccc2C(F)(F)F)c1C(=O)Nc1ccc(C(=O)O)cc1`: the inhibition result in data set [6] was “Dose-dependent effect”. In data set [1], the IC50 was greater than 100 µM.

Take `O=C(O)c1ccc(NCc2c(-c3c(Cl)cccc3C(F)(F)F)noc2-c2cccs2)cc1`: the IC50 in data set [1] was 1.75 µM; in data set [2] it was greater than 100 µM.

Regarding `O=C(O)c1ccc(NCc2c(-c3c(Cl)cccc3C(F)(F)F)noc2-c2cc[nH]c2)cc1`, the remaining at 24 h, 2 µM in data set [7] was determined as 95.3%. In addition, the solubility kinetic at 1.5 h, 500 µM in data set [8] is 411 µM (≈ 190 µg/mL). The same compound registered a permeability in data set [9] of 33.6%. Also, the CLH in [10] was 20.7 µL/min/mg. Also, the remaining at 1 h, 5 µM in data set [11] is 69.8%; in data set [12], 85.9%. For the same compound, in data set [13], the fraction unbound at 6 h, 5 µM was 0.001.

Consider `O=C(O)c1ccc(NC(=O)c2c(-c3c(Cl)cccc3C(F)(F)F)noc2-c2ccccc2)cc1`, for which the inhibition entry in data set [6] is “Dose-dependent effect”. In addition, the remaining at 24 h, 2 µM in data set [7] worked out at 95.4%. Further, the solubility kinetic at 1.5 h, 500 µM in data set [8] came to 490 µM (≈ 239 µg/mL). This compound also showed a permeability in data set [9] of 60.1%. Moreover, the remaining at 1 h, 5 µM in data set [11] was 100%; in data set [12], 99.9%. In addition, the fraction unbound at 6 h, 5 µM in [13] is 0.022.

Take `O=C(O)c1ccc(NCc2c(-c3c(Cl)cccc3C(F)(F)F)noc2-c2cccc(O)c2)cc1`: the IC50 in data set [2] was greater than 100 µM.

With `CC(C)(C)OC(=O)c1ccc(NC(=O)c2c(-c3c(Cl)cccc3C(F)(F)F)noc2-c2ccccc2)cc1`, the IC50 in data set [1] is greater than 100 µM.

With `O=C(O)c1c(-c2c(Cl)cccc2C(F)(F)F)noc1-c1ccccc1`, the IC50 in [1] is greater than 100 µM.

Take `O=C(O)c1ccc(-c2nn(C(=O)c3c(Cl)cccc3C(F)(F)F)c3ccccc23)cc1`: the remaining at 24 h, 2 µM in [7] came out at 81%. For the same compound, the solubility kinetic at 1.5 h, 500 µM in data set [8] was 390 µM (≈ 173 µg/mL). The compound further yielded a permeability in data set [9] of 23.7%. The remaining at 1 h, 5 µM in data set [11] was 47.1%; in [12], 100%. In data set [13], the fraction unbound at 6 h, 5 µM was 0.001.

In the case of `O=C(O)c1ccc(NCc2c(-c3c(Cl)cccc3C(F)(F)F)noc2-c2ccco2)cc1`, the half-maximal inhibitory concentration (IC50) in [2] is greater than 100 µM. Besides, the remaining at 24 h, 2 µM in data set [7] worked out at 100%. Moreover, the solubility kinetic at 1.5 h, 500 µM in [8] was 392 µM (≈ 181 µg/mL). In [9], this compound came in with a permeability of 50.4%. In addition, the CLH in data set [10] was found to be 43.2 µL/min/mg. Moreover, the remaining at 1 h, 5 µM turned out to be 92.8% in data set [11] and 86.5% in data set [12].
